Lmaj promast: reduces viability of Leishmania major promastigotes. hit rate 9% among 200,000. resazurin fluorescence viability. AID 1063. inhibition, % at 10 µM; in the data active = inhibition above about 50%;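 also: promastigotes grown with compound for 44 hours at 28 °C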
Mdm2 MdmX PPI: human Mdm2/MdmX binding inhibition; SaOS-2 split-luciferase Mdm2/MdmX complementation, luminescence; inhibition, % at 8 µM; hit rate 3% among 330,000; AID 485346;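 active = inhibition of at least 50% at 8 µM in the primary screen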
Target sequence (O15151 whole entry, looked up): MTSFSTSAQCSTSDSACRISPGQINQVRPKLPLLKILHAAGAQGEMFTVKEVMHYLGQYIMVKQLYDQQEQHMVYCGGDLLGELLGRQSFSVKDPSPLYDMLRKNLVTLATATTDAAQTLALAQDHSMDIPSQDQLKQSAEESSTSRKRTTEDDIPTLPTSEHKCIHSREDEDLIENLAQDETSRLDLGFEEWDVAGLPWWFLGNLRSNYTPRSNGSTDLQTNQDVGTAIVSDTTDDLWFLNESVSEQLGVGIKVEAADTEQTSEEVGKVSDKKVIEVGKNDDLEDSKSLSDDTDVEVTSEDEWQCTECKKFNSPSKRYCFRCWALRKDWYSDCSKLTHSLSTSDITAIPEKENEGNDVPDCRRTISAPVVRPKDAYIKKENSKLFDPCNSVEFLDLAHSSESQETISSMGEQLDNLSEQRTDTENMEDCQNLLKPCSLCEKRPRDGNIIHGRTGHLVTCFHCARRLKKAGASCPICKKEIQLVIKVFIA
Target sequence (Q00987 whole entry, looked up): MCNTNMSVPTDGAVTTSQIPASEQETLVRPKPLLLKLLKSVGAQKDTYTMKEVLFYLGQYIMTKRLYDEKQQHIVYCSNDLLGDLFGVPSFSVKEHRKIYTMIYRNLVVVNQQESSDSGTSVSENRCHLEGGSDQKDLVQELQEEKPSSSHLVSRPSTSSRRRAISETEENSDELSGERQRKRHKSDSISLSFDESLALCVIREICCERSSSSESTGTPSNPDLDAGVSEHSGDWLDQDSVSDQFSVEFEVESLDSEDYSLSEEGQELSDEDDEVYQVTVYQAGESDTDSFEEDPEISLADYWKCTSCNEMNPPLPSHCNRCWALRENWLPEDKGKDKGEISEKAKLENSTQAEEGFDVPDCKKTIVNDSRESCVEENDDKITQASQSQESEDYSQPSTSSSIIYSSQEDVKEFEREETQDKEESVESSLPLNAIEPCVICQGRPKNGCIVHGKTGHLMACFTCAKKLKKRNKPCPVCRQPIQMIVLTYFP
Beta cell apopt: beta cell apoptosis inhibition. INS-1E cytokine-induced death, ATP luminescence, 48 h; percent of positive-control rescue, neutral wells zero. protection from apoptosis, % (concentration not given with the values). hit rate 0.8% among 300,000;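 active = Every replicate reaches about 75%, or at least half do and their mean reaches it too, limit read from the data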;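 also: 0% = cytokine-treated negative control wells and 100% = positive control rescue; higher means more ATP so stronger rescue from cytokine killing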
T cruzi repl: T. cruzi replication inhibition; T. cruzi beta-gal in NIH3T3, luminescence, 90 h; inhibition, % (test concentration not listed); hit rate 1.4% among 300,000;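 active = mean inhibition across valid replicates above about 55%, limit read from the data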;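 also: signal also drops with host cell toxicity which is not excluded here; 0% = plate median of DMSO wells and 100% = zero luminescence signal; higher percent means less beta-gal luminescence so fewer parasites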
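Assay system: NIH/3T3 host cells with β-galactosidase reporter T. cruzi; input: 5,000 host fibroblasts per well; compound: single 50 nL compound addition per well in DMSO; timing: ≥90 h infection period, 3 h prior cell attachment; measured by: GalScreen β-gal luminescence, detergent lysis, 60 min; evaluation: percent inhibition of parasite-derived β-gal signal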
SKKanGAS inh: SKKanGAS growth inhibition; S. pyogenes SKKanGAS, kanamycin growth, BacTiter-Glo, 6 h; inhibition, % at 7.5 µM; hit rate 1.3% among 300,000; AID 1662;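 active = mean replicate score, as percent of positive control median, at least 50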;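 also: strain carries kanamycin resistance gene driven by streptokinase promoter and grows in 40 µg/ml kanamycin; loss of luminescence reflects streptokinase promoter inhibition or plain growth inhibition; 0% = median of DMSO wells and 100% = positive control at its reference dose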
CSC inhib: blocks cancer stem cells. cancer stem cell-like cells viability, luminescence. inhibition, % at 7.5 µM. hit rate 1.1% among 300,000; in the data active = inhibition above about 75%; tested in HMLE shEcad cells
Starred values were filed as active, the others as inactive; ? = inconclusive; . = not tested or not shown; ! = not active in a repeat. A selection: hits, their analogues and other compounds. The true share with any hit is near 9.4%.

SMILES	Lmaj promast	Mdm2 MdmX PPI	Beta cell apopt	T cruzi repl	SKKanGAS inh	CSC inhib
O=C(CN1C(=O)c2ccccc2C1=O)NNC1=NS(=O)(=O)c2ccccc21	61*	-7	-2	2	-12	-8
OCCC1CN(C2CCN(c3ccccc3F)CC2)CCN1Cc1ccccc1 (stereo unspecified)	80*	-27	-9	8	-2	25
COc1cccc(NC(=O)CCCOc2cc(=O)n(C)c3ccccc23)c1	1	29	4	-6	-5	-20
CCN1CCN(C(=O)c2ccc(Sc3ccccc3Cl)c([N+](=O)[O-])c2)CC1	89*	-7	0	-22	-6	27
Fc1cccc(NC(=S)NCCCN2CCOCC2)c1	72*	-16	-4	.	-4	9
O=C(NC1CCCc2ccccc21)C1CCN(S(=O)(=O)c2ccccc2F)CC1 (stereo unspecified)	85*	34	4	5	4	-7
CC(C)N1CCC(N2CCN(Cc3ccc(-c4ccccc4Cl)o3)CC2CCO)CC1 (stereo unspecified)	89*	39	.	47	-2	32
CC(C)c1ccc(C(=O)NCCCN2CCOCC2)cc1	.	-12	-1	5	-1	7
Cc1cc(/C=C2/SC(=S)N(c3cccc(C(F)(F)F)c3)C2=O)c(C)n1-c1cccnc1	80*	38	.	33	10	53
COc1cc([C@@H]2c3cc4c(cc3[C@@H](NC3CCN(Cc5ccccc5)CC3)[C@H]3COC(=O)[C@H]23)OCO4)cc(OC)c1O	.	.	.	24	8	.
COc1ccccc1NC(=O)C(C)Sc1nc2ccccc2c(=O)n1CC1CCCO1 (stereo unspecified)	.	23	3	2	-8	13
c1coc(-c2nnc3n2C2(CCCC2)Cc2ccccc2-3)c1	15	15	-5	3	-12	.
COC(=O)C1=C(C)N(CC2CC2)C(=NCc2cccc(Cl)c2)N[C@H]1c1ccccc1	.	45	.	25	5	-20
CCS(=O)(=O)N1CCN(c2ccc(C(=O)N3CCOCC3)cc2[N+](=O)[O-])CC1	.	20	-14	-3	2	-6
CSc1ccc(C2NC(=O)c3c(sc4c3CCN(C)C4)N2)cc1 (stereo unspecified)	3	-4	-5	-8	-4	8
CC(Cl)C(=O)Nc1c2c(nn1-c1ccccc1)CSC2 (stereo unspecified)	.	7	4	-10	5	12
COc1ccc(OC)c(/C=C/C(=O)c2ccc(Cl)cc2)c1	100*	13	-3	-3	-23	32
Cc1ccc(Nc2nc(-c3ccc(S(=O)(=O)N4CCCC4)cc3)cs2)cc1C	90*	-2	.	22	6	-6
CCOC(=O)C(=O)Nc1ccc(S(=O)(=O)Nc2nccs2)cc1	.	11	.	-20	-2	-2
COc1cc(/C=N/NC(=O)c2cc(-c3ccccc3)nc3ccccc23)ccc1O	.	15	6	3	3	-5
O=C(CCCN1CCOCC1)c1ccc2c(c1)OCCO2	90*	24	1	4	-9	-15
Cc1ccccc1CNc1ccc(C(CC(N)=O)NC(=O)c2ccccc2)cc1[N+](=O)[O-] (stereo unspecified)	.	22	4	-7	-1	78*
Cc1cc(Cn2nnc3ccccc32)c(O)c(C(C)(C)C)c1	.	16	3	4	26	-4
CC(C)NC(=O)Nc1ccc2c(c1)C(=O)N([C@H](C)CO)C[C@@H](C)[C@@H](CN(C)C(=O)NC1CCCCC1)O2	.	13	-9	.	.	15
COc1ccc2nc(SCC(=O)Nc3cc(OC)c(OC)cc3C(=O)O)c(C)cc2c1	-4	11	-25	-11	3	-11
SMILES	Lmaj promast	Mdm2 MdmX PPI	Beta cell apopt	T cruzi repl	SKKanGAS inh	CSC inhib
CCN(CC)c1ccc(NC(=O)c2ccco2)cc1	-2	-141	9	4	-5	-1
CCNc1nc(Oc2c(Cl)cccc2Cl)cc(C(F)(F)F)n1	77*	-22	4	-4	53*	?
COc1cc(C2NC(=O)CCC2[N+](=O)[O-])c(OC)cc1Br (stereo unspecified)	.	-16	-2	10	-3	-3
O=C(Nc1ccccc1)C12CC3CC(C1)CC(n1cnc([N+](=O)[O-])n1)(C3)C2	72*	26	6	55*	1	-2
Cc1ccc(S(=O)(=O)N2CCN(C(=O)COC(=O)c3cncc(Br)c3)CC2)c(C)c1	.	-1	0	.	.	4
CC1=C(C(=O)N2CCOCC2)C(c2cc(C)ccc2C)NC(=S)N1 (stereo unspecified)	-3	1	-15	-15	1	.
CCOC(=O)C1=NN(c2ccc(OC)cc2)C(c2ccccc2)CC1=O (stereo unspecified)	61*	3	1	5	-7	-25
O=C(OCC(=O)N1CCc2ccccc21)c1cccc(S(=O)(=O)N2CCCc3ccccc32)c1	98*	9	4	10	-8	9
CCN(CC)CCN1C(=O)Cn2c(C)c(C)c3cccc1c32	12	-9	-1	69*!	-2	39
COc1ccccc1CNc1cc(C)ccn1	.	-2	-3	-3	-5	13
COc1ccc(CCNC(=O)CCC(=O)Nc2ccccc2[N+](=O)[O-])cc1OC	.	17	-2	-9	-5	0
Cc1ccccc1N=Nc1c(C)[nH]n(C(N)=S)c1=O	53*	-38	28	-4	0	0
O=C(N=Nc1c(O)[nH]c2ccccc12)c1cccc(S(=O)(=O)N2CCCCC2)c1	61*	18	-9	13	11	-13
CCOC(=O)C1(CCOc2ccccc2)CCN(Cc2ccncc2)CC1	86*	6	6	33	-2	23
CC(C)(C)C(=O)Nc1ccc(C(=O)N/N=C/c2ccccc2OC(=O)c2ccccc2)cc1	50	30	87*	-2	11	-11
C/C(=N\NC(=O)c1ccccn1)c1ccc(Cl)cc1	.	-51	4	0	6	0
CCOc1ccc(N(CC(=O)Nc2ccc(C)c(C)c2)S(=O)(=O)c2c(C)noc2C)cc1	25	4	.	20	8	11
CCC(C)Nc1nc(Cl)nc(NCCOc2ccccc2)n1 (stereo unspecified)	80*	12	4	16	-4	-1
CN(CC(=O)Nc1ccc(F)cc1)C(=O)COc1ccc(C(=O)c2ccccc2)cc1	4	24	5	-20	-13	-11
O=C(NC12CC3CC(CC(C3)C1)C2)c1ccccc1O	50*	16	-1	15	2	32
CC(C)NC(=O)NC(=O)COC(=O)c1c2c(nc3ccccc13)CCC2	.	36	.	3	1	1
O=C(NN1C(=O)c2ccccc2NC1c1ccc([N+](=O)[O-])o1)c1ccc(Br)cc1 (stereo unspecified)	95*	27	22	49	10	-5
O=[N+]([O-])c1ncn(C23CC4CC(CC(C4)C2)C3)n1	.	4	4	21	2	-1
CCCCOc1ccc(C2C(C(=O)c3ccc(C)o3)=C(O)C(=O)N2CC2CCCO2)cc1 (stereo unspecified)	53*	9	-2	-9	11	-5

Assay outcomes: PubChem BioAssay, several laboratories
